# The list is not random: actives were taken first. Their share in the collection is about 1.8%.
# eIF4E-4G inh – eIF4E–eIF4G protein interaction inhibitors, primary screen, biochemical, uHTS, TR-FRET, eIF4GI fragment; TR-FRET eIF4E-eIF4GI(517-606) binding, 2 h; inhibition, % at 21.7 µM; 220,000 compounds, 0.37% hits;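 active = inhibition above about 30%, limit read from the data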;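 also: 0% = full FRET control wells and 100% = background wells lacking eIF4GI fragment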
# SUMO HTRF inh – inhibitors of in vitro SUMOylation cascade, primary screen, biochemical, HTRF, uHTS; SUMO-conjugating enzyme UBC9 (Homo sapiens), P63279; HTRF SUMOylation assay, SAE1/SAE2 + UBC9; inhibition, % at 35 µM; 290,000 compounds, 0.36% hits; in the data active = inhibition above about 50%, passing the limit was not always enough; inconclusive = no clear call, values can overlap the other calls
# core dimer inh – inhibitors of HCV core protein dimerization, primary screen, biochemical, TR-FRET, high-throughput; TR-FRET GST/Flag-core106 dimerization, 1536-well; inhibition, % at 5 µM; 300,000 compounds, 0.33% hits; AID 1899, 2009;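 active = inhibition above the mean of all tested compounds plus 3 SD, set per screening campaign, cut at about 45% in these data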
#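 Assay system: Tagged HCV core106 pair (GST and Flag) | Buffer or medium: KF-containing HEPES buffer, pH 7.45, DTT, CHAPS, BSA | Also added: Eu donor and XL665 acceptor anti-tag antibodies | Dosing: One concentration, 5 µM, in 0.5% DMSO | Timing: 4 h at 22.5 °C | Technique: TR-FRET 671 and 617 nm emission | Repeats: Singlicate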
# MLLE-PAM2 inh – inhibitors of PABP1 MLLE–PAM2 peptide binding, primary screen, biochemical, fluorescence polarization, FITC-PAM2, GST-MLLE; Polyadenylate-binding protein 1 (Homo sapiens), P11940; inhibition, % at 20 µM; 360,000 compounds, 0.36% hits; AID 588489, 2011; in the data active = inhibition above about 35%, passing the limit was not always enough;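 also: plate controls were DMSO wells with GST-MLLE for no effect and wells lacking GST-MLLE protein for full effect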
# Target sequence (P11940 whole entry, looked up): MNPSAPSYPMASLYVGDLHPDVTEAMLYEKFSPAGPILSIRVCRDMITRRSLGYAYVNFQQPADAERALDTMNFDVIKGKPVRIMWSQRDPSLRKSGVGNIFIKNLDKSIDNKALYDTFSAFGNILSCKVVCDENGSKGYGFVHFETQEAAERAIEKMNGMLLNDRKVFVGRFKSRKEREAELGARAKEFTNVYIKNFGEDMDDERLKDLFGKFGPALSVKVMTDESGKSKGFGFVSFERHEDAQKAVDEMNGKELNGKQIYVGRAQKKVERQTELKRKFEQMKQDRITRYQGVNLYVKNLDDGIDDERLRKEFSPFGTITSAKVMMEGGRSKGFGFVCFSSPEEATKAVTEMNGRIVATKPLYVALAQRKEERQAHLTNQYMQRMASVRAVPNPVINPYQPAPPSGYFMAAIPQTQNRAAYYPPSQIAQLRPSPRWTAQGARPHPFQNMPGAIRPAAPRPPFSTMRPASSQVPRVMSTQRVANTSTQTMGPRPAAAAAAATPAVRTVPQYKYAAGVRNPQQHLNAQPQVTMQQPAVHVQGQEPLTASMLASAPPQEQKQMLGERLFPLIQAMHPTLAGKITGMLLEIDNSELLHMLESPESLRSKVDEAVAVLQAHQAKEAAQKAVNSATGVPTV
# eIF4H FP inh – human eIF4H binding inhibitors, primary screen, translation initiation inhibitor project, biochemical, uHTS, fluorescence polarization. AID 2012, 2009. eIF4H fluorescence polarization binding assay. 290,000 compounds, 0.94% hits. Eukaryotic translation initiation factor 4H (Homo sapiens), Q15056. inhibition, % at 35 µM;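 also: calls also rest on retests at 20 µM and on dose response follow-up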
# PABP FP inh – PABP poly(A) RNA binding inhibitors, primary screen, biochemical, fluorescence polarization, uHTS; AID 2014, 2009; 290,000 compounds, 1% hits; calls only at 35 µM; Polyadenylate-binding protein 1 (Homo sapiens), P11940;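 also: calls also rest on retests at 20 µM and on dose response follow-up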
# * hit, by the source's call; i = inactive; ? = inconclusive; nt = no result given; + = active, no number; [ ] = remark or other dose. Unless noted, no rule for the calls is given here.
SMILES,eIF4E-4G inh,SUMO HTRF inh,core dimer inh,MLLE-PAM2 inh,eIF4H FP inh,PABP FP inh
O=C(CSc1nnc(SCc2ccccc2)s1)N/N=C/C=C/c1ccco1,23.5,29.4,25.9,-101.8,93.9*,i
O=C(NCc1cc(F)ccc1F)C1CCC(=O)N(C2CCCCCC2)C1 (stereo not drawn),nt,-4.8,0.2,-3.5,-11.2,i
c1ccc(CSc2nnc3ccc(-c4ccco4)nn23)nc1,0.2,38.3,-3.3,4.0,12.0,i
COc1ccc(O)c(/C=N/c2sc(C)c(C)c2C#N)c1,0.0,26.7,8.9,2.0,37.1,+
O=C(O)CCC(=O)N1N=C(c2ccco2)CC1c1ccco1 (stereo not drawn),nt,5.9,4.2,-4.3,34.6,i
CCOC(=O)C1CCN(c2nc(N)c3c(N)nc(SCC(=O)O)cc3c2C#N)CC1,14.3,100.4*,nt,7.1,?,?
CCOc1ccccc1NC(=O)N1CCC(NC(=O)c2cccc(C)c2)CC1,56.0*,-7.4,-2.9,-17.0,17.3,i
O=C1/C(=C\c2ccco2)SC(=S)N1Cc1ccccc1,1.7,36.6,5.7,5.8,75.8*,+
O=C1/C(=C/c2cccs2)CCC/C1=C\c1cccs1,nt,30.3,38.9,-20.3,71.9*,+
CCC(=O)NN1CCc2cc3ccc(C)cc3nc21,nt,17.0,-0.8,9.7,-6.0,i
CC(C)C(NC(=O)CCNC(=O)c1ccc([N+](=O)[O-])cc1)c1nc2ccccc2[nH]1 (stereo not drawn),nt,nt,nt,-43.2,nt,nt
O=C(COC(=O)C1=NN(c2ccccc2)C(=O)CC1)Nc1ccc([N+](=O)[O-])cc1C(F)(F)F,nt,nt,nt,4.3,nt,nt
O=C(CCN1C(=O)S/C(=C\c2ccccc2)C1=O)Nc1ccc(S(=O)(=O)Nc2nccs2)cc1,-16.6,-7.6,21.3,12.8,14.4,i
CS(=O)(=O)c1ccc(C(=O)N2CCc3ccccc3C2)cc1,-4.5,15.1,0.0,0.0,+,i
O=Cc1c(C(=O)O)n(CC(=O)O)c2ccccc12,4.0,-3.3,-11.4,-2.2,-4.0,i
COc1c(F)c(F)c(C(=O)Nc2ccccc2N2CCN(C(=O)C(C)C)CC2)c(F)c1F,-11.8,-7.0,11.4,-3.0,-1.2,i
C[C@H]1c2cccc(O)c2C(O)=C2C(=O)C3(O)C(O)=C(C(N)=O)C(=O)[C@@H](N(C)C)[C@@H]3[C@@H](O)[C@@H]21 (stereo partly drawn),nt,nt,-1.1,0.8,nt,nt
N#Cc1sc2nc(-c3ccccc3)cc(-c3ccco3)c2c1N,-8.6,87.6,49.5*,0.1,89.1,i
O=C(Nc1ccc(F)cc1)c1nc[nH]c1C(=O)Nc1ccccc1[N+](=O)[O-],-2.2,21.6,-0.9,8.1,-4.5,i
C=CCn1c(N)c(C(=O)NCC2CCCO2)c2nc3ccccc3nc21 (stereo not drawn),3.1,95.1*,3.1,0.2,-2.4,i
CCOc1ccc(Nc2cc(Nc3ccccc3OCC)nc(C=C(C#N)C#N)n2)cc1,-0.9,19.3,1.6,-6.4,-4.5,+
C=C(CN(C)C)C(=O)c1cc(OC)c(OC)cc1OC,nt,nt,nt,19.4,nt,nt
NNC(=O)c1nc[nH]c1C(=O)Nc1ccccc1[N+](=O)[O-],1.0,-1.0,5.4,5.5,55.3*,+
N#C/C(=C\c1ccc(-c2ccccc2C(=O)O)o1)c1nc2ccccc2[nH]1,nt,6.4,-34.1,-125.7,79.3,+
Cc1nc(N)sc1-c1csc(N(C)c2ccc(O)cc2)n1,10.9,29.5,-6.8,-9.3,92.5*,+
Cc1ccc[n+](-c2[nH]c(=O)sc2/C=N/NC(=O)c2ccccc2[O-])c1,0.0,5.3,-4.7,47.5*,55.2,i

# Screening data deposited in PubChem BioAssay by several laboratories.
